Experimental data published in ChEMBL document CHEMBL1122328, “Hypolipidemic activity of phthalimide derivatives. 2. N-phenylphthalimide and derivatives” (1983).

What was measured:
[1] = system: Mus musculus; assay: In vitro effect on CF1 male mouse on acyltransferase after 16 days at a dose of 40 (mg/kg)/day; type: functional
Summary of the method: (§1)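 In vivo enzyme study. CF₁ male mice were dosed ip for 16 days in 1% CMC, and liver was homogenised to 10% in 0.25 M sucrose with 0.001 M EDTA. Enzymes assayed: acetyl-CoA synthetase as hydroxamate at 540 nm after 30 min at 37 °C; HMG CoA reductase with [1-¹⁴C]acetate in 9000g supernatant for 60 min at 37 °C; fatty acid synthetase with [2-¹⁴C]malonyl-CoA; acyltransferase with [³H]glycerol 3-phosphate and microsomes for 10 min; phosphatidate phosphohydrolase as released phosphate at 820 nm after 30 min. N = 6; reported as % control.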

[2] = organism: Mus musculus; assay: In vitro effect on CF1 male mouse on phosphatidate phosphohydrolase; type: functional
[3] = system: Mus musculus; assay: In vitro effect on CF1 male mouse on phosphatidate phosphohydrolase after 16 days at a dose of 10 (mg/kg)/day; type: functional; summary of the method: as §1
[4] = system: Mus musculus; assay: In vitro effect on CF1 male mouse on phosphatidate phosphohydrolase after 16 days at a dose of 20 (mg/kg)/day; type: functional; summary of the method: as §1
[5] = system: Mus musculus; assay: Effect on neutral lipids from CF1 male mice after 16 days at a dose of 40 (mg/kg/day); type: functional
Summary of the method: (§2)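 Dosing was ip in CF₁ male mice (~25 g) for 16 days, with compound suspended in 1% carboxymethylcellulose. Liver was then taken and homogenised to 10% in 0.25 M sucrose with 0.001 M EDTA. Lipid was extracted from a 2 mL aliquot by the Folch and Bligh–Dyer methods and total mg of lipid was weighed. Cholesterol (Liebermann–Burchard), triglycerides (kit), neutral lipids and phospholipids were then measured; N = 6; reported as % of vehicle control.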

[6] = system: Mus musculus; assay: In vitro effect on CF1 male mouse on phosphatidate phosphohydrolase after 16 days at a dose of 60 (mg/kg)/day; type: functional
Summary of the method: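 CF1 male mice dosed ip daily for 16 days, drug suspended in 1% carboxymethylcellulose; liver taken as 10% homogenate in 0.25 M sucrose + 0.001 M EDTA. Phosphatidate phosphohydrolase measured as inorganic phosphate released from phosphatidic acid after 30 min, developed with ascorbic acid/ammonium molybdate, read at 820 nm. Expressed as % of 1% CMC vehicle control; N = 6.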

[7] = system: Mus musculus; assay: Effect on triglycerides from CF1 male mice after 16 days at a dose of 10 (mg/kg/day); type: functional; summary of the method: as §2
[8] = system: Mus musculus; assay: Effect on triglycerides from CF1 male mice after 16 days at a dose of 20 (mg/kg/day); type: functional; summary of the method: as §2
[9] = system: Mus musculus; assay: Effect on Serum cholesterol levels on CF1 male mice at a dose of 12.5 (mg/kg)/day after 16 days; type: functional
Summary of the method: (§3)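 CF1 male mice (~25 g), drug suspended in 1% carboxymethylcellulose in water, given ip daily for 16 days; n = 6; vehicle control. Tail-vein blood on days 9 and 16, serum cholesterol by modified Liebermann–Burchard reaction; day-14 serum triglyceride by commercial kit; expressed as % control.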

[10] = system: Mus musculus; assay: Effect on Serum cholesterol levels on CF1 male mice at a dose of 12.5 (mg/kg)/day after 9 days; type: functional; summary of the method: as §3
[11] = system: Mus musculus; assay: Effect on Serum cholesterol levels on CF1 male mice at a dose of 20 (mg/kg)/day after 16 days; type: functional; summary of the method: as §3
[12] = system: Mus musculus; assay: Effect on Serum cholesterol levels on CF1 male mice at a dose of 50 (mg/kg)/day after 16 days; type: functional; summary of the method: as §3
[13] = system: Mus musculus; assay: Effect on Serum cholesterol levels on Hyperlipidemic induced mice After 14 days dosing.; type: functional
Summary of the method: (§4)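 Mice fed atherogenic diet for 2 weeks to raise serum lipids, then given drug at 20 (mg/kg)/day ip for a further 2 weeks; serum cholesterol and triglyceride measured after the diet and after 14 days dosing; n = 6; compared with 1% CMC and diet-only controls; % control.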

[14] = system: Mus musculus; assay: Effect on Serum triglceride levels on CF1 male mice at a dose of 100 (mg/kg)/day after 14 days; type: functional; summary of the method: as §3
[15] = system: Mus musculus; assay: Effect on Serum triglceride levels on Hyperlipidemic induced mice After 14 days dosing.; type: functional; summary of the method: as §4
[16] = system: Mus musculus; assay: Effect on Serum triglyceride levels on CF1 male mice at a dose of 20 (mg/kg)/day after 14 days; type: functional; summary of the method: as §3
[17] = system: Mus musculus; assay: In vitro effect on CF1 male mouse on Ac-CoA synthetase after 16 days at a dose of 60 (mg/kg)/day; type: functional; summary of the method: as §1
[18] = organism: Mus musculus; assay: In vitro effect on CF1 male mouse on Cholesterol side- chain oxidation; type: functional
Summary of the method: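 In vitro test on 10% CF₁ male mouse liver homogenate (0.25 M sucrose, 0.001 M EDTA) with 2.5 μmol test drug. Assays: acetyl-CoA synthetase and citrate lyase as hydroxamate at 540 nm, 30 min, 37 °C; citrate exchange from [¹⁴C]citrate-loaded mitochondria after 10 min with drug; side-chain oxidation by ¹⁴CO₂ from [26-¹⁴C]cholesterol, 18 h, 37 °C; acetyl-CoA carboxylase by [¹⁴C]bicarbonate fixation after 30 min polymerization then 30 min at 37 °C.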

[19] = system: Mus musculus; assay: In vitro effect on CF1 male mouse on Fatty acid synthetase after 16 days at a dose of 40 (mg/kg)/day; type: functional; summary of the method: as §1
[20] = system: Mus musculus; assay: In vitro effect on CF1 male mouse on HMGCoA reductase after 16 days at a dose of 10 (mg/kg)/day; type: functional; summary of the method: as §1
[21] = system: Mus musculus; assay: In vitro effect on CF1 male mouse on Ac-CoA synthetase after 16 days at a dose of 10 (mg/kg)/day; type: functional; conditions: in the assay text read “In vivo” for “In vitro”; summary of the method: as §1
[22] = system: Rattus norvegicus; assay: Effect on very low density Protein Holtzman rats after 14 days administration; type: functional
Summary of the method: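 Holtzman male rats (~400 g) received drug at 20 (mg/kg)/day for 14 days. On day 14, blood was collected from the abdominal aorta and serum was separated by centrifugation at 3500 rpm. Lipid content of the lipoprotein fractions was then determined.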

[23] = system: Rattus norvegicus; assay: Effect on Chylomicrons of Phospholipids Holtzman rats after 14 days administration; type: functional
Summary of the method: (§5)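 Holtzman male rats (~400 g) given drug at 20 (mg/kg)/day for 14 days; on day 14 blood taken from the abdominal aorta and serum separated by centrifugation at 3500 rpm; lipid and protein content of the lipoprotein fractions measured.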

[24] = system: Rattus norvegicus; assay: Effect on Serum cholesterol levels on Holtzman rats at a dose of 30 (mg/kg)/day after 16 days; type: functional
Summary of the method: (§6)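 Holtzman male rats (~200 g) dosed orally by intubation needle daily for 16 days, drug suspended in 1% carboxymethylcellulose; n = 6; vehicle control. Tail-vein serum cholesterol on days 9 and 16 by modified Liebermann–Burchard reaction; day-14 serum triglyceride by commercial kit; % control.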

[25] = system: Rattus norvegicus; assay: Effect on Serum triglceride levels on Holtzman rats at a dose of 10 (mg/kg)/day after 14 days; type: functional; summary of the method: as §6
[26] = system: Rattus norvegicus; assay: Effect on Serum triglceride levels on Holtzman rats at a dose of 30 (mg/kg)/day after 14 days; type: functional; summary of the method: as §6
[27] = system: Rattus norvegicus; assay: Effect on high density Phospholipids Holtzman rats after 14 days administration; type: functional; summary of the method: as §5
[28] = system: Rattus norvegicus; assay: Effect on high density Protein Holtzman rats after 14 days administration; type: functional; summary of the method: as §5
[29] = system: Mus musculus; assay: In vivo effect on CF1 male mouse on Lipid content after 16 days at a dose of 10 (mg/kg)/day

## CC(=O)c1ccccc1N1C(=O)c2ccccc2C1=O
[1]
  Control: 43%
[2]
  Control: 65%
[3]
  Control: 85%
[4]
  Control: 68%
[5]
  Control: 62%
[6]
  Control: 98%
[7]
  Control: 46%
[8]
  Control: 91%
[9]
  Control: 43%
[10]
  Control: 83%
[11]
  Serum cholesterol (% of control): 43%
[12]
  Control: 29%
[13]
  Control: 118%
[14]
  Control: 59%
[15]
  Control: 86%
[16]
  Control: 56%
[17]
  Control: 86%
[18]
  Control: 27%
[19]
  Control: 94%
[20]
  Control: 98%
[21]
  Control: 53%
[22]
  Control: 66%
[23]
  Control: 171%
[24]
  Control: 64%
[25]
  Control: 76%
[26]
  Control: 75%
[27]
  Control: 446%
[28]
  Control: 80%
[29]
  Control: 84%
